ChEMBL document CHEMBL4371014, “Novel Allosteric Ligands of γ-Aminobutyric Acid Transporter 1 (GAT1) by MS Based Screening of Pseudostatic Hydrazone Libraries” (J Med Chem, 2018)

Target: Sodium- and chloride-dependent GABA transporter 1 (Mus musculus) (UniProt P31648)
Assay: Inhibition of NO711 binding to mouse GAT1 expressed in HEK293 cell membranes assessed as residual binding at 1 uM preincubated for 4 hrs followed by NO711 addition and measured after 40 mins by LC-ESI-MS/MS analysis relative to control
In short: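 Single hydrazones formed in situ in the presence of mouse GAT1 from one aldehyde (1.0 µM) and hydrazine (200 µM). Formation ran 4 h, then NO711 MS marker was added for 40 min. Specifically bound NO711 was freed from the target and quantified by LC-ESI-MS/MS. Results are % remaining specific binding, means±SD of four replicates.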

SMILES | Activity [%]
COc1cc(C=O)cc(OC)c1O | 99
COc1cc(F)ccc1-c1ccccc1C=O | 101
COc1ccc(C=O)cc1 | 98
COc1ccc(F)cc1-c1ccccc1C=O | 108
COc1cccc(F)c1-c1ccccc1C=O | 112
COc1ccccc1C=O | 108
Cc1ccc(-c2cccc(C=O)c2)cc1 | 104
Cc1ccc(-c2ccsc2C=O)c(C)c1 | 124
Cc1ccc(-c2ccsc2C=O)cc1 | 109
Cc1cccc2cc(C=O)c(Cl)nc12 | 103
Cc1ccccc1-c1ccsc1C=O | 93
Cc1ccsc1-c1ccccc1C=O | 105
Cc1ccsc1-c1sc(C=O)cc1C | 106
Cn1c(C=O)ccc1-c1ccc(Cl)cc1 | 101
Cn1cnnc1Sc1ccc(C=O)o1 | 86
Nc1ncc(-c2ccccc2C=O)cn1 | 121
O=Cc1cc(Br)co1 | 126
O=Cc1ccc(-c2cc(C(F)(F)F)cc(C(F)(F)F)c2)o1 | 103
O=Cc1ccc(-c2cc(C(F)(F)F)ccc2Cl)o1 | 88
O=Cc1ccc(-c2ccc(Br)cc2)o1 | 97
O=Cc1ccc(-c2ccc(C(F)(F)F)cc2Cl)o1 | 98
O=Cc1ccc(-c2ccc(Cl)cc2)o1 | 75
O=Cc1ccc(-c2ccc(Cl)cc2)s1 | 107
O=Cc1ccc(-c2ccc(Cl)cc2Cl)o1 | 97
O=Cc1ccc(-c2ccc(Cl)cc2F)o1 | 97

SMILES | Activity [%]
O=Cc1ccc(-c2ccc(Cl)cc2[N+](=O)[O-])o1 | 72
O=Cc1ccc(-c2ccc(F)c(C(F)(F)F)c2)o1 | 99
O=Cc1ccc(-c2cccc(C(F)(F)F)c2)o1 | 70
O=Cc1ccc(-c2cccc(Cl)c2)o1 | 103
O=Cc1ccc(-c2cccc3ccccc23)o1 | 92
O=Cc1ccc(-c2ccccc2)[nH]1 | 98
O=Cc1ccc(-c2ccccc2)o1 | 82
O=Cc1ccc(-c2ccccc2)s1 | 112
O=Cc1ccc(-c2ccccc2Br)o1 | 129
O=Cc1ccc(-c2ccccc2C(F)(F)F)o1 | 90
O=Cc1ccc(-c2ccccc2Cl)o1 | 99
O=Cc1ccc(-c2ccccc2OC(F)(F)F)o1 | 88
O=Cc1ccc(-c2ccn[nH]2)o1 | 93
O=Cc1ccc(Br)o1 | 127
O=Cc1ccc(C#Cc2ccccc2)s1 | 90
O=Cc1ccc(I)o1 | 115
O=Cc1ccc([N+](=O)[O-])cc1 | 113
O=Cc1ccc2ccccc2n1 | 114
O=Cc1ccc[nH]1 | 107
O=Cc1cccc(-c2ccc(Cl)cc2)c1 | 108
O=Cc1cccc(-c2ccc(F)cc2)c1 | 122
O=Cc1cccc(-c2ccccc2)c1 | 111
O=Cc1cccc(Oc2ccccc2)c1 | 109
O=Cc1ccccc1-c1cc(F)cc(F)c1 | 112
O=Cc1ccccc1-c1cc(F)ccc1F | 98

SMILES | Activity [%]
O=Cc1ccccc1-c1ccc(F)cc1F | 97
O=Cc1ccccc1-c1cccc(F)c1F | 107
O=Cc1ccccc1-c1cccnc1 | 119
O=Cc1ccccc1-c1cccs1 | 107
O=Cc1ccccc1-c1ccsc1 | 106
O=Cc1ccccc1-n1cccc1 | 92
O=Cc1cccn1-c1ccc(C(F)(F)F)cc1 | 87
O=Cc1ccco1 | 107
O=Cc1cccs1 | 118
O=Cc1ccnc2ccccc12 | 100
O=Cc1cnc(-c2ccc3ccccc3c2)nc1 | 110
O=Cc1cnc(-c2cccc3ccccc23)nc1 | 124
O=Cc1cnc(-c2ccccc2)nc1 | 113
O=Cc1cnc(-c2ccccc2F)nc1 | 116
O=Cc1cnc(-c2ccccn2)nc1 | 106
O=Cc1cnc(-c2ccco2)nc1 | 118
O=Cc1cnc(-c2cccs2)nc1 | 103
O=Cc1cnc(N2CCCCC2)nc1 | 108
O=Cc1cnc(NCc2ccccc2)nc1 | 118
O=Cc1cnc(SCc2ccccc2)nc1 | 116
O=Cc1cncnc1 | 118
O=Cc1csc2ccccc12 | 77
O=Cc1sccc1-c1ccc(C(F)(F)F)cc1C(F)(F)F | 129
O=Cc1sccc1-c1ccc(Cl)cc1 | 113
O=Cc1sccc1-c1ccc(Cl)cc1Cl | 116

SMILES | Activity [%]
O=Cc1sccc1-c1ccc(F)cc1F | 118
O=Cc1sccc1-c1ccccc1 | 113
O=Cc1sccc1-c1ccccc1Cl | 121
O=Cc1sccc1-c1ccccc1F | 121
O=Cc1sccc1-n1cccc1 | 82
COc1cc(F)ccc1-c1ccccc1/C=N/NC[C@@H]1CNC[C@H](C(=O)O)C1 (racemic) | 80
COc1ccc(/C=N/NC[C@@H]2CNC[C@H](C(=O)O)C2)cc1 (racemic) | 85
COc1ccc(F)cc1-c1ccccc1/C=N/NC[C@@H]1CNC[C@H](C(=O)O)C1 (racemic) | 72
COc1cccc(F)c1-c1ccccc1/C=N/NC[C@@H]1CNC[C@H](C(=O)O)C1 (racemic) | 70
COc1ccccc1/C=N/NC[C@@H]1CNC[C@H](C(=O)O)C1 (racemic) | 85
Cc1ccc(-c2ccsc2/C=N/NC[C@@H]2CNC[C@H](C(=O)O)C2)c(C)c1 (racemic) | 80
Cc1ccsc1-c1sc(/C=N/NC[C@@H]2CNC[C@H](C(=O)O)C2)cc1C (racemic) | 74
O=C(O)[C@H]1CNC[C@@H](CN/N=C/c2ccc(-c3ccc(Cl)cc3)o2)C1 (racemic) | 56
O=C(O)[C@H]1CNC[C@@H](CN/N=C/c2ccc(-c3ccc(Cl)cc3Cl)o2)C1 (racemic) | 40
O=C(O)[C@H]1CNC[C@@H](CN/N=C/c2ccc(-c3ccc(Cl)cc3F)o2)C1 (racemic) | 67
O=C(O)[C@H]1CNC[C@@H](CN/N=C/c2ccc(-c3ccc(Cl)cc3[N+](=O)[O-])o2)C1 (racemic) | 37
O=C(O)[C@H]1CNC[C@@H](CN/N=C/c2ccc(-c3ccc(F)c(C(F)(F)F)c3)o2)C1 (racemic) | 36
O=C(O)[C@H]1CNC[C@@H](CN/N=C/c2ccc(-c3cccc(C(F)(F)F)c3)o2)C1 (racemic) | 38
O=C(O)[C@H]1CNC[C@@H](CN/N=C/c2ccc(-c3cccc(Cl)c3)o2)C1 (racemic) | 46
O=C(O)[C@H]1CNC[C@@H](CN/N=C/c2ccc(-c3ccccc3)o2)C1 (racemic) | 68
O=C(O)[C@H]1CNC[C@@H](CN/N=C/c2ccc(-c3ccccc3C(F)(F)F)o2)C1 (racemic) | 49
O=C(O)[C@H]1CNC[C@@H](CN/N=C/c2ccc(-c3ccccc3Cl)o2)C1 (racemic) | 48
O=C(O)[C@H]1CNC[C@@H](CN/N=C/c2ccc(-c3ccccc3OC(F)(F)F)o2)C1 (racemic) | 66
O=C(O)[C@H]1CNC[C@@H](CN/N=C/c2ccc(-c3ccn[nH]3)o2)C1 (racemic) | 81
O=C(O)[C@H]1CNC[C@@H](CN/N=C/c2ccc(C#Cc3ccccc3)s2)C1 (racemic) | 51

SMILES | Activity [%]
O=C(O)[C@H]1CNC[C@@H](CN/N=C/c2ccc([N+](=O)[O-])cc2)C1 (racemic) | 83
O=C(O)[C@H]1CNC[C@@H](CN/N=C/c2ccc3ccccc3n2)C1 (racemic) | 81
O=C(O)[C@H]1CNC[C@@H](CN/N=C/c2cccc(-c3ccccc3)c2)C1 (racemic) | 52
O=C(O)[C@H]1CNC[C@@H](CN/N=C/c2cccc(Oc3ccccc3)c2)C1 (racemic) | 46
O=C(O)[C@H]1CNC[C@@H](CN/N=C/c2ccccc2-c2cc(F)cc(F)c2)C1 (racemic) | 90
O=C(O)[C@H]1CNC[C@@H](CN/N=C/c2ccccc2-c2cc(F)ccc2F)C1 (racemic) | 73
O=C(O)[C@H]1CNC[C@@H](CN/N=C/c2ccccc2-c2ccc(F)cc2F)C1 (racemic) | 66
O=C(O)[C@H]1CNC[C@@H](CN/N=C/c2ccccc2-c2cccc(F)c2F)C1 (racemic) | 58
O=C(O)[C@H]1CNC[C@@H](CN/N=C/c2ccccc2-c2cccnc2)C1 (racemic) | 93
O=C(O)[C@H]1CNC[C@@H](CN/N=C/c2ccccc2-c2cccs2)C1 (racemic) | 87
O=C(O)[C@H]1CNC[C@@H](CN/N=C/c2ccccc2-n2cccc2)C1 (racemic) | 91
O=C(O)[C@H]1CNC[C@@H](CN/N=C/c2cccn2-c2ccc(C(F)(F)F)cc2)C1 (racemic) | 75
O=C(O)[C@H]1CNC[C@@H](CN/N=C/c2ccnc3ccccc23)C1 (racemic) | 74
O=C(O)[C@H]1CNC[C@@H](CN/N=C/c2csc3ccccc23)C1 (racemic) | 82
O=C(O)[C@H]1CNC[C@@H](CN/N=C/c2sccc2-c2ccc(C(F)(F)F)cc2C(F)(F)F)C1 (racemic) | 88
O=C(O)[C@H]1CNC[C@@H](CN/N=C/c2sccc2-c2ccc(Cl)cc2)C1 (racemic) | 80
O=C(O)[C@H]1CNC[C@@H](CN/N=C/c2sccc2-c2ccc(Cl)cc2Cl)C1 (racemic) | 81
O=C(O)[C@H]1CNC[C@@H](CN/N=C/c2sccc2-c2ccc(F)cc2F)C1 (racemic) | 80
O=C(O)[C@H]1CNC[C@@H](CN/N=C/c2sccc2-c2ccccc2)C1 (racemic) | 85
O=C(O)[C@H]1CNC[C@@H](CN/N=C/c2sccc2-c2ccccc2Cl)C1 (racemic) | 84
O=C(O)[C@H]1CNC[C@@H](CN/N=C/c2sccc2-c2ccccc2F)C1 (racemic) | 84
O=C(O)[C@H]1CNC[C@@H](CN/N=C/c2sccc2-n2cccc2)C1 (racemic) | 86
